# Data reported in ChEMBL document CHEMBL3763158, “Sampangine (a Copyrine Alkaloid) Exerts Biological Activities through Cellular Redox Cycling of Its Quinone and Semiquinone Intermediates” (J Nat Prod, 2015).
# The source made the active and inactive calls. No cut-off for these calls is given here.
# What was measured:
# T47D [1] = test: Increase in oxygen consumption rate of mitochondrial state 4 respiration in human T47D cells assessed as reinitiation of oligomycin-stalled cellular respiration by Clark-type oxygen electrode assay; format: functional, cell-based
# Summary of the method: (§1)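 Clark electrode oxygen consumption in cells with oligomycin (F0F1-ATPase inhibitor) stalling respiration, then compound added to test reinitiation; FCCP as standard uncoupler reference.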
# T47D [2] = test: Increase in oxygen consumption rate in digitonin permeabilized human T47D cells assessed as reinitiation of sodium azide-stalled cellular respiration by oxytherm Clark-type electrode assay in presence of ascorbate relative to compound alone; format: functional, cell-based
# Summary of the method: (§2)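 Digitonin-permeabilized T47D cells given sequential additions: NaN3 (10 mM) to suppress mitochondrial respiration, then compound (30 μM), solvent (2-propanol, 0.6%) or ascorbate (1 and 5 mM), all final. OCR after each addition normalized to NaN3 value; mean ± range of two experiments.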
# T47D [3] = test: Increase in oxygen consumption rate in human T47D cells by oxytherm Clark-type electrode assay; format: functional, cell-based
# Summary of the method: (§3)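 Intact T47D cells; oxygen consumption rate measured by Oxytherm Clark electrode with or without compound, normalized to untreated control. FCCP as positive control. Mean + range of two independent experiments.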
# T47D [4] = test: Induction of alteration in […] in human T47D cells assessed as intracellular calcium level at 30 uM after 30 mins by fura-2 dye based fluorescence assay; format: functional, cell-based
# Summary of the method: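 T47D cells loaded with fura-2 per manufacturer's instructions and treated 30 min; per-cell 340/380 nm excitation ratio taken as Ca2+ indicator by live microscopy. Average ± SD of 20 cells.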
# T47D [5] = test: Activation of hypoxia-induced HIF-1 in human T47D cells cotransfected with pHRE-luciferase plasmid at 1 to 3 uM preincubated for 30 mins followed by hypoxia induction measured after 16 hrs by luciferase reporter gene assay; format: cell-based
# Summary of the method: (§4)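 T47D cells transfected with pHRE-luc construct, exposed to hypoxia (1% O2, 16 h) with compound. Luciferase activity read; % inhibition = [1 − (luciferase)compound/(luciferase)control] × 100 against hypoxic media control. Emetine as positive control. Parallel viability by SRB. Average ± SD, n = 3.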
# [6] = Neurotoxicity against rat CGN assessed as neuronal cell death at 30 uM after 24 hrs by Hoechst 33342/propidium iodide staining based assay; format: toxicity
# Summary of the method: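 Primary cerebellar granule neurons from rat pups, cultured 6–10 days, then exposed 24 h. Stained with Hoechst 33342 and propidium iodide; live (PI negative, healthy nuclei) versus dead or dying (PI positive, or condensed/fragmented nuclei) cells counted.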
# T47D [7] = test: Effect on mitochondrial membrane potential in human T47D cells at 30 uM after 30 mins by TMRM dye based fluorescence microscopy; format: functional, cell-based
# Summary of the method: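 T47D cells loaded with TMRM+ (37 °C, 2 h), then compound for 30 min; live epifluorescence imaging, fluorescence quantified per outlined cell in random fields. FCCP as positive control. Average ± SD from 20 cells.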
# T47D [8] = test: Cytostatic activity against human T47D cells at 1 to 30 uM after 48 hrs by sulforhodamine B assay; format: functional, cell-based
# T47D [9] = test: Increase in oxygen consumption rate in human T47D cells at 30 uM by oxytherm Clark-type electrode assay relative to control; format: functional; summary of the method: as §3
# T47D [10] = test: Cytotoxicity against human T47D cells at 1 to 30 uM after 48 hrs by sulforhodamine B assay; format: functional, cell-based
# Saccharomyces cerevisiae = test: Increase in oxygen consumption rate in Saccharomyces cerevisiae at 10 to 30 uM by oxytherm Clark-type electrode assay; format: functional, organism-based
# Summary of the method: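 Budding yeast oxygen consumption followed with an Oxytherm Clark electrode, with and without compound. Values normalized to untreated control; average + SD of three independent determinations, p < 0.05 significance versus untreated.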
# T47D [11] = test: Increase in oxygen consumption rate in digitonin permeabilized human T47D cells at 30 uM relative to control; format: functional; summary of the method: as §2
# T47D [12] = test: Inhibition of hypoxia-induced HIF-1 in human T47D cells cotransfected with pHRE-luciferase plasmid at 10 to 30 uM preincubated for 30 mins followed by hypoxia induction measured after 16 hrs by luciferase reporter gene assay; format: cell-based; summary of the method: as §4
# Hep 3B2 = test: Increase in oxygen consumption rate of mitochondrial state 4 respiration in human Hep3B cells assessed as reinitiation of oligomycin-stalled cellular respiration by Clark-type oxygen electrode assay; format: functional, cell-based; summary of the method: as §1
# MDA-MB-231 [13] = test: Cytostatic activity against human MDA-MB-231 cells at 1 to 30 uM after 48 hrs by sulforhodamine B assay; format: functional, cell-based
# T47D [14] = test: Cytostatic activity against human T47D cells at 1 to 30 uM after 48 hrs by sulforhodamine B assay in presence of ascorbate; format: functional, cell-based
# MDA-MB-231 [15] = test: Cytostatic activity against human MDA-MB-231 cells at 1 to 30 uM after 48 hrs by sulforhodamine B assay in presence of ascorbate; format: functional, cell-based
# MDA-MB-231 [16] = test: Cytotoxicity against human MDA-MB-231 cells at 1 to 30 uM after 48 hrs by sulforhodamine B assay; format: functional, cell-based
# T47D [17] = test: Increase in oxygen consumption rate in digitonin permeabilized human T47D cells assessed as reinitiation of sodium azide-stalled cellular respiration at 30 uM relative to control; format: functional; summary of the method: as §2
compound,measurement,setting,value
O=C1c2ccccc2-c2nccc3ccnc1c23 [SAMPANGINE],Activity,T47D [1],Dose-dependent effect
same,Activity,T47D [2],Dose-dependent effect
same,Activity,T47D [3],Dose-dependent effect
same,Activity,T47D [4],inactive
same,Activity,T47D [5],Dose-dependent effect
same,Activity,[6],Toxic
same,Activity,T47D [7],Active
same,Activity,T47D [8],Active
same,Activity,T47D [9],50%
same,fold change (FC),T47D [9],1.5
same,Activity,T47D [10],Active
same,Activity,Saccharomyces cerevisiae,Active
same,Activity,T47D [11],46%
same,inhibition,T47D [12],Dose-dependent effect
same,Activity,Hep 3B2,Active
same,Activity,MDA-MB-231 [13],Active
same,Activity,T47D [14],Active
same,Activity,MDA-MB-231 [15],Active
same,Activity,MDA-MB-231 [16],Active
same,Activity,T47D [17],48%
